SMILES strings stand for the structures. In brackets after ≈: the same amount, converted by molar mass.

What all share (type): functional
One test has as its system Staphylococcus aureus. Put plainly: Antimicrobial activity against Staphylococcus aureus after 24 hrs by agar dilution technique. Summed up: (§1)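 Suspensions of E. coli, B. subtilis and Staphylococcus aureus were prepared at about 10⁵–10⁶ CFU/well, and test compounds were applied to the wells over a concentration range. MIC was taken as the lowest concentration with no apparent growth, disregarding a single colony or a faint haze from the inoculum.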
For orientation: In agar dilution, organisms are placed on agar that contains the substance at set levels.

A short description of test [1]: Antioxidant activity assessed as superoxide radical scavenging activity measured as formazone formation by spectrophotometry relative to control. The arrangement: concentration or dose not given beside the values. Summed up: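 NADH–NBT–PMS superoxide-generating mixture in 0.1 M phosphate buffer, pH 7.4, with reagents made up in buffer. Sample was added from a 1 mM DMSO solution. The reaction ran at room temperature, and superoxide formation was followed as blue formazan absorbance at 560 nm. Lower absorbance was read as higher scavenging.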

A further test relates to Bacillus subtilis. Briefly: Antimicrobial activity against Bacillus subtilis after 24 hrs by agar dilution technique. The essentials:
as §1

Another test relates to Escherichia coli. Briefly: Antimicrobial activity against Escherichia coli after 24 hrs by agar dilution technique. Summed up:
as §1

Take `Cc1c2c(nn1CC(=O)N/N=C/c1ccccc1Cl)-c1ccccc1S(=O)(=O)N2C`: the minimum inhibitory concentration (MIC) in the test on Staphylococcus aureus, with Bacillus subtilis and in the test with Escherichia coli was above 200 µg/mL throughout. Moreover, the Activity in test [1] turned out to be 44.2%.

With `Cc1c2c(nn1CC(=O)N/N=C/c1ccccc1)-c1ccccc1S(=O)(=O)N2C`, the MIC with Staphylococcus aureus was above 200 µg/mL; with Bacillus subtilis, above 200 µg/mL; in the test on Escherichia coli it was 69 µg/mL (≈ 169 µM). In addition, in test [1], the Activity was 33.9%.

Regarding `Cc1c2c(nn1CC(=O)N/N=C/c1ccc(Cl)cc1Cl)-c1ccccc1S(=O)(=O)N2C`, the MIC with Staphylococcus aureus, against Bacillus subtilis and in the test on Escherichia coli was above 200 µg/mL throughout. For the same molecule, in test [1], the Activity worked out at 48.7%.

With `COc1ccc(/C=N/NC(=O)Cn2nc3c(c2C)N(C)S(=O)(=O)c2ccccc2-3)c(OC)c1`, the MIC in the test with Staphylococcus aureus is above 200 µg/mL; against Bacillus subtilis, above 200 µg/mL; in the test with Escherichia coli it was 17 µg/mL (≈ 36.2 µM). In addition, in test [1], the Activity stood at 53.1%.

Turning to `CCOc1cc(/C=N/NC(=O)Cn2nc3c(c2C)N(C)S(=O)(=O)c2ccccc2-3)ccc1O`, the MIC against Staphylococcus aureus is above 200 µg/mL; in the test with Bacillus subtilis it was 47 µg/mL (≈ 100 µM); with Escherichia coli it was 11 µg/mL (≈ 23.4 µM). Further, the Activity in test [1] was found to be 71.1%.

For the molecule `CN(C)[C@@H]1C(O)=C(C(N)=O)C(=O)[C@@]2(O)C(O)=C3C(=O)c4c(O)cccc4[C@@](C)(O)[C@H]3C[C@@H]12` [TETRACYCLINE], the minimal inhibitory concentration (MIC) was found to be 0.78 µg/mL (≈ 1.76 µM) in the test on Staphylococcus aureus, 0.35 µg/mL (≈ 0.788 µM) in the test with Bacillus subtilis and 0.25 µg/mL (≈ 0.563 µM) against Escherichia coli.

As to `Cc1c2c(nn1CC(=O)N/N=C/c1cccc([N+](=O)[O-])c1)-c1ccccc1S(=O)(=O)N2C`, the minimum inhibitory concentration (MIC) in the test on Staphylococcus aureus, with Bacillus subtilis and in the test on Escherichia coli was above 200 µg/mL in each case. The Activity in test [1] came out at 52.2%.

For `Cc1c2c(nn1CC(=O)N/N=C/c1ccc(Cl)c(Cl)c1)-c1ccccc1S(=O)(=O)N2C`, the MIC with Staphylococcus aureus, in the test with Bacillus subtilis and against Escherichia coli was above 200 µg/mL each time. Also, the Activity in test [1] was 51.5%.

As for `Cc1c2c(nn1CC(=O)N/N=C/c1ccccn1)-c1ccccc1S(=O)(=O)N2C`, the minimum inhibitory concentration (MIC) in the test on Staphylococcus aureus is above 200 µg/mL; against Bacillus subtilis, 88 µg/mL (≈ 214 µM); in the test with Escherichia coli, 28 µg/mL (≈ 68.2 µM). Also, the Activity in test [1] came out at 24%.

Consider `Cc1c2c(nn1CC(=O)N/N=C/c1ccc(Cl)cc1)-c1ccccc1S(=O)(=O)N2C`, for which the minimum inhibitory concentration (MIC) in the test on Staphylococcus aureus, in the test with Bacillus subtilis and against Escherichia coli was above 200 µg/mL in each case. For the same molecule, the Activity in test [1] came out at 23.3%.

As to `CCCOC(=O)c1cc(O)c(O)c(O)c1`, in test [1], the Activity amounted to 91.3%.

As to `Cc1c2c(nn1CC(=O)N/N=C/c1ccc(F)cc1)-c1ccccc1S(=O)(=O)N2C`, the MIC in the test on Staphylococcus aureus, against Bacillus subtilis and in the test with Escherichia coli was above 200 µg/mL each time. For the same molecule, the Activity in test [1] is 17.4%.

Consider `Cc1c2c(nn1CC(=O)N/N=C/c1ccccc1[N+](=O)[O-])-c1ccccc1S(=O)(=O)N2C`, for which the minimal inhibitory concentration (MIC) in the test on Staphylococcus aureus, in the test on Bacillus subtilis and against Escherichia coli was above 200 µg/mL throughout. The Activity in test [1] is 28.8%.

As for `COc1cccc(/C=N/NC(=O)Cn2nc3c(c2C)N(C)S(=O)(=O)c2ccccc2-3)c1`, the minimum inhibitory concentration (MIC) in the test on Staphylococcus aureus is above 200 µg/mL; against Bacillus subtilis, 69 µg/mL (≈ 157 µM); in the test on Escherichia coli, 23 µg/mL (≈ 52.3 µM). The Activity in test [1] worked out at 44.9%.

In the case of `Cc1c2c(nn1CC(=O)N/N=C/c1ccc([N+](=O)[O-])cc1)-c1ccccc1S(=O)(=O)N2C`, the MIC in the test on Staphylococcus aureus, in the test with Bacillus subtilis and in the test on Escherichia coli was above 200 µg/mL in each case. In addition, the Activity in test [1] came to 23.7%.

Take `Cc1c2c(nn1CC(=O)N/N=C/c1ccc(O)cc1O)-c1ccccc1S(=O)(=O)N2C`: the MIC is above 200 µg/mL against Staphylococcus aureus, 39 µg/mL (≈ 88.3 µM) in the test with Bacillus subtilis and 5 µg/mL (≈ 11.3 µM) in the test with Escherichia coli. The Activity in test [1] is 98.3%.

Consider `Cc1c2c(nn1CC(=O)N/N=C/c1ccsc1)-c1ccccc1S(=O)(=O)N2C`, for which the MIC in the test on Staphylococcus aureus was determined as 61 µg/mL (≈ 147 µM); against Bacillus subtilis, 82 µg/mL (≈ 197 µM); with Escherichia coli, 24 µg/mL (≈ 57.8 µM). In addition, the Activity in test [1] turned out to be 16.5%.

With `Cc1c2c(nn1CC(=O)N/N=C/c1cccnc1)-c1ccccc1S(=O)(=O)N2C`, the minimal inhibitory concentration (MIC) is above 200 µg/mL against Staphylococcus aureus, 95 µg/mL (≈ 231 µM) with Bacillus subtilis and 27 µg/mL (≈ 65.8 µM) with Escherichia coli. Also, the Activity in test [1] came to 25.1%.

Consider `Cc1c2c(nn1CC(=O)N/N=C/c1cccs1)-c1ccccc1S(=O)(=O)N2C`, for which the minimal inhibitory concentration (MIC) in the test with Staphylococcus aureus worked out at 55 µg/mL (≈ 132 µM); in the test with Bacillus subtilis, 77 µg/mL (≈ 185 µM); with Escherichia coli, 23 µg/mL (≈ 55.4 µM). In test [1], the Activity was determined as 14.6%.

A word on the MIC: it is the least concentration at which growth counts as inhibited.
